“Also recorded” adds a separate entry of the source. Where two headings read alike, the source gives them in different places.
Experiments:
[1] = Immunogenicity: antidrug antibodies; assay type: in vivo, human; details: 100 µg s.c. single dose; baseline, 7 and 28 days after treatment
In short: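 Open-label single subcutaneous dose of test compound (100 µg, lower abdomen, fasted) in adults with normal or impaired renal function. Antidrug antibody titers were measured at baseline, 7 and 28 days post-dose, or at early discontinuation. Cross-reactivity to GLP-1 and glucagon was also recorded. Treatment-emergent incidence is treatment-induced plus treatment-boosted ADA. Analysed in all treated participants with ADA readings.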

[2] = 5–300 µg dose range; previously demonstrated, no reference given; cited from earlier work
[3] = cited from earlier work
[4] = assay type: in vivo, human; details: 100 µg s.c. single dose
In short: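 Adults aged 18–85 (BMI 17–40 kg/m2) were grouped by Cockcroft–Gault CrCl and given a single subcutaneous 100 µg dose of test compound. Fasting ran from ≥8 h before to 4 h after dosing, with no fluids 1 h before to 2 h after. Adverse events, vitals, ECG, telemetry and laboratory tests were monitored inpatient for 72 h, then outpatient at days 7±1 and 28±2. TEAEs were coded by MedDRA 21.0, counting each once at highest severity.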

[5] = in vitro studies; cited from earlier work
[6] = severe renally impaired and ESRD subjects; cited from earlier work

Row | Compound | Antidrug antibody (ADA) results [1] | PK profile (dose and time dependence) [2] | Urine albumin-to-creatinine ratio vs placebo ([3]; 32-day treatment with cotadutide 50–300 µg, T2D and stage 3 CKD with micro- and macroalbuminuria) | Participants with a serious TEAE deemed related to cotadutide ([3]; once-daily cotadutide titrated to 50–300 µg for 32 days, moderate renal impairment and T2D, 1 of 21 participants) [%] | Incidence of headache ([4]; 10 of 37 individuals) [%] | Incidence of nausea ([4]; 12 of 37 individuals) [%] | Incidence of vomiting ([4]; 13 of 37 individuals) [%] | Severity of TEAEs ([4]; all groups) | Incidence of TEAE ([4]; all patients, 22 of 37) [%] | Incidence of TEAE ([4]; lower moderate renal impairment group, 8 of 11 patients) [%] | Incidence of nausea ([4]; normal renal function group) [%] | Incidence of vomiting ([4]; normal renal function group) [%] | Incidence of nausea, range ([4]; renal impairment groups) | Incidence of vomiting, range ([4]; renal impairment groups) | Deaths or other serious TEAEs ([4]; study period) | Incidence of TEAE ([4]; upper moderate renal impairment group, 3 of 7 patients) [%] | Primary cleavage sites (metabolized specifically in the kidney) [5] | Tolerability and PK in severe renal impairment and ESRD [6]
1 | CCCCCCCCCCCCCCCC(=O)N[C@@H](CCC(=O)NCCCC[C@H](NC(=O)[C@H](CC(=O)O)NC(=O)[C@H](CO)NC(=O)[C@@H](NC(=O)[C@H](Cc1ccccc1)NC(=O)[C@@H](NC(=O)CNC(=O)[C@H](CCC(N)=O)NC(=O)[C@H](CO)NC(=O)[C@@H](N)Cc1c[nH]cn1)[C@@H](C)O)[C@@H](C)O)C(=O)N[C@@H](CO)C(=O)N[C@@H](CCC(=O)O)C(=O)N[C@@H](Cc1ccc(O)cc1)C(=O)N[C@@H](CC(C)C)C(=O)N[C@@H](CC(=O)O)C(=O)N[C@@H](CO)C(=O)N[C@@H](CCC(=O)O)C(=O)N[C@@H](CCCNC(=N)N)C(=O)N[C@@H](C)C(=O)N[C@@H](CCCNC(=N)N)C(=O)N[C@@H](CC(=O)O)C(=O)N[C@@H](Cc1ccccc1)C(=O)N[C@H](C(=O)N[C@@H](C)C(=O)N[C@@H](Cc1c[nH]c2ccccc12)C(=O)N[C@@H](CC(C)C)C(=O)N[C@@H](CCC(=O)O)C(=O)N[C@@H](C)C(=O)NCC(=O)NCC(=O)O)C(C)C)C(=O)O [cotadutide] | No positive antidrug antibody results; also recorded: No confirmed positive ADA results | linear and time-independent PK profile | reduced urine albumin-to-creatinine ratio | 4.8 | 27.0 | 32.4 | 35.1 | mostly mild to moderate in severity | 59.5 | 72.7 | 38 | 38 | 29–38% | 18–50% | no deaths or other serious TEAEs | 42.9 | – | –
2 | exenatide: GLP-1 receptor agonist exenatide (exendin-4) | – | – | – | – | – | – | – | – | – | – | – | – | – | – | – | – | after amino acids (AA)-21 and -22 | poor tolerability and significant changes in PK

Source: publication PMC10256642 (Clinical Pharmacokinetics, 2023)
